# Bioassay records as filed in PubChem.
# In the library only some 2.2% were active in any assay of this set; here they are far more common.
# MT stabilizer: stabilizes microtubules in HeLa cells; HeLa tubulin immunostaining HCS, 24 h; share of cells brighter than vehicle mean+2SD; % tubulin-high responders, % at 10 µM; 200,000 tested, 0.83% active; AID 2205;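 active = plate Z-score above 3 for both tubulin-high and condensed-nucleus cell shares, with cell loss under 80%, at 10 µM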;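 note: anti alpha tubulin signal scored within the nucleus-defined area of each cell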
# bCat nuc transl: alters nuclear translocation of beta-catenin in HeLa cells; 190,000 tested, 0.3% active; nuclear translocation activity, % at 5 µM; immunofluorescence imaging;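 active = nuclear translocation activity above 50% at 5 µM, with a well cell count of 50 or more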;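 note: per-cell ratio of nuclear to cytoplasmic median beta-catenin stain intensity; plate controls were DMSO negative control for no effect and GSK-3 inhibitor IX positive control for full effect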
#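 Assay system: human HeLa cells, native beta-catenin; doses: 5 µM primary, 0.02–20 µM confirmation; incubation: compound treatment 24 h, 37°C, 5% CO2; technique: fluorescence imaging of beta-catenin antibody stain plus DAPI; measure: % activation, nuclear-to-cytoplasmic median beta-catenin signal ratio per cell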
# APP transl inh: APP translation inhibition; SH-SY5Y APP 5'UTR-luciferase reporter, luminescence; inhibition, % at 2 µM; 190,000 tested, 0.82% active; AID 1285;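 active = inhibition above a set limit, derived from the sample mean plus 3 SD, cut at about 45% in these data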
# BaF3 parental: counter-screen for JAK2V617F inhibitors: parental Ba/F3 viability inhibitors; CellTiter-Glo ATP luminescence; inhibition, % at 5.6 µM; 220,000 tested, 1.1% active; AID 1486;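 active = inhibition above a per-campaign cutoff, the mean inhibition of all tested compounds plus 3 SD, cut at about 27% in these data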;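 note: 0% = DMSO wells and 100% = JAK Inhibitor I control wells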
# IEC-6 cytotox: kills IEC-6 intestinal cells in KLF5 counter-screen; AID 1825; 290,000 tested, 0.78% active; IEC-6 cytotoxicity, luminescence viability; inhibition, % at 5 µM; in the data active = inhibition above about 22%;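 note: 0% = plate median of test compound wells and 100% = cytotoxic reference compound wells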
# Ba/F3 V617F tox: reduce viability of Ba/F3 cells dependent on JAK2V617F | inhibition, % at 5.6 µM | 220,000 tested, 1.1% active | Ba/F3 EpoR-JAK2V617F viability, ATP luminescence;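 active = inhibition above the campaign mean plus 3 SD over all tested compounds, cut at about 24% in these data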;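 note: cytokine-independent growth of Ba/F3 cells driven by EpoR plus mutant JAK2; 0% = DMSO-treated cells and 100% = JAK inhibitor I control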
# BaF3 tox 2: counter-screen for JAK2V617F inhibitors: parental Ba/F3 viability inhibitors; AID 1520; 580 tested, 31% active; inhibition, % at 5.6 µM; CellTiter-Glo luminescence; cells kept alive by added IL-3; shares compounds with Ba/F3 V617F tox;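 active = cell growth inhibition above the hit limit set in the earlier mutant JAK2 cell screen, cut at about 27% in these data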;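 note: plate controls were DMSO-treated cells for no effect and JAK Inhibitor I control wells for full effect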
# JAK2V617F conf: Ba/F3 EpoR-JAK2V617F viability loss, confirmation; CellTiter-Glo luminescence; shares compounds with Ba/F3 V617F tox; 580 tested, 66% active; inhibition, % at 5.6 µM; AID 1521;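 active = mean inhibition above the hit cutoff derived in the earlier primary screen, cut at about 25% in these data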;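 note: 0% = DMSO-treated cells and 100% = JAK inhibitor I control wells; higher means lower luminescence from reduced cell ATP and viability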
# Numbers without * were called inactive; / = no result shown.
SMILES,MT stabilizer,bCat nuc transl,APP transl inh,BaF3 parental,IEC-6 cytotox,Ba/F3 V617F tox,BaF3 tox 2,JAK2V617F conf
CCCc1nc2n[nH]c(N)c2c2c1CCCC2,6.9,7.4,-14.4,3.2,2.8,24.9*,-0.8,38.8*
O=C(Nc1cccc([N+](=O)[O-])c1)c1cc2ccccc2cc1O,/,1.1,/,6.5,-3.0,24.0*,63.7*,75.2*
CCOc1ccc(CCNC(=O)Cn2ccc3ccccc3c2=O)cc1OCC,4.2,-0.9,-10.4,0.7,4.0,100.7*,-1.5,4.8
Cc1cc(C)cc(NC(=O)CSc2nnc(CN3CCOCC3)n2C)c1,4.1,-2.0,1.0,1.9,-1.7,94.6*,-6.6,-5.6
COc1ccc(NS(=O)(=O)c2cc(NC(=O)c3cc(F)c(F)c(F)c3F)ccc2N2CCCC2)cc1,/,0.1,/,-8.5,7.9,-4.2,/,/
Cc1ccc(-c2nn(-c3ccccc3)cc2CO)cc1,/,/,/,/,3.1,/,/,/
N/C(=N\OC(=O)c1cccc(Br)c1)c1ccc(Br)cc1,0.8,0.9,5.4,0.7,6.6,35.0*,-3.0,-2.1
Cc1ccc(S(=O)(=O)NC2CC(C)(C)NC(C)(C)C2)c(C)c1C,/,/,/,/,0.7,/,/,/
O=C(O)c1ccc(N/N=C/c2ccc(-c3ccc(Cl)cc3Cl)o2)cc1,/,-0.1,/,12.6,10.7,30.5*,45.1*,33.4*
O=C(/C=C1\NC2(CCCC2)Cc2ccccc21)C(=O)N/N=C/c1ccc(O)c(O)c1,4.4,5.3,30.7,3.4,4.1,45.0*,12.0,95.2*
COc1ccc(-c2ccc(SC)nn2)cc1,2.7,-1.0,-113.7,24.9,19.5,24.2*,31.9*,30.5*
O=C1N=C(N2CCOCC2)S/C1=C\c1ccc(OS(=O)(=O)c2ccccc2)cc1,3.1,0.5,-12.6,11.5,1.8,44.4*,-5.1,-3.0
COc1ccc(N2CCN(C(=O)CNC(=O)c3ccccc3Cl)CC2)cc1,/,/,/,/,0.7,/,/,/
Cc1ccc(N(C(=O)Cn2nnc(-c3ccc(F)cc3)n2)C(C(=O)NC(C)(C)C)c2ccncc2)cc1 (stereo not given),2.9,0.9,2.6,5.9,-3.1,-3.7,/,/
COc1ccc(-c2cnnc(N/N=C/c3ccc(O)c(O)c3)n2)cc1,13.3,25.9,-11.5,10.9,-0.1,46.7*,83.0*,99.6*
OCC1CCCC(n2cnc3c(=S)nc[nH]c32)O1 (stereo not given),/,-1.0,/,21.7,11.3,24.5*,-0.3,1.2
C=CCn1c(C(C)NC(=O)c2cccc(C)c2)n[nH]c1=S (stereo not given),4.1,0.8,-12.7,2.2,3.4,0.7,/,/
O=C(c1ccc2nc[nH]c2c1)N1CCc2ccccc2C1,3.0,-2.7,-5.8,2.5,1.0,-0.3,/,/
C/C(=C\C(=O)O)CC(=O)O,2.5,-5.9,-14.2,4.2,5.0,53.0*,-5.8,-7.1
O=c1oc(-c2cccs2)nc2ccccc12,1.4,-0.6,-2.0,1.8,4.4,0.1,/,/
C=CCc1cc(C)ccc1OCCOCCN1CCN(C)CC1,/,/,/,/,0.9,/,/,/
O=C(NC(NNc1ccc([N+](=O)[O-])cc1)(C(F)(F)F)C(F)(F)F)c1ccc(Cl)cc1,3.0,/,-4.4,1.2,8.1,29.3*,-5.7,-3.3
CC1=CSC2=NC(=O)/C(=C/c3cccc(OC(=O)c4ccco4)c3)C(=N)N12,2.0,-1.3,19.2,4.1,1.9,33.6*,-3.4,-4.5
Nc1ccc(-c2nc3ccccc3s2)cn1,/,/,/,/,-3.6,/,/,/
CC(C)C1C(C#N)=C(N)Oc2n[nH]c(-c3ccc4ccccc4c3)c21 (stereo not given),32.5*,-7.0,55.2*,10.1,11.6,33.0*,26.0,67.6*
SMILES,MT stabilizer,bCat nuc transl,APP transl inh,BaF3 parental,IEC-6 cytotox,Ba/F3 V617F tox,BaF3 tox 2,JAK2V617F conf
COc1ccc2nc(C)cc(Sc3nc4ccccc4s3)c2c1,/,-1.1,/,5.2,17.9,31.9*,17.3,55.1*
Cc1cc(C)nc(N(C#N)CCOc2ccccc2)n1,2.1,1.1,10.5,17.9,-1.4,54.1*,9.5,17.6
C=CCN=c1scc(C)n1/N=C/c1ccc(O)c(O)c1,3.7,3.4,-7.8,25.2,11.1,61.9*,36.9*,86.0*
N#C/C(=C\c1ccc(O)c(O)c1)C(=O)NCCCc1ccccc1,4.5,0.4,-2.8,4.4,8.8,55.5*,-2.0,87.1*
COc1ccc(-n2c(C)cc(C(=O)Cn3nnc4ccccc4c3=O)c2C)cc1,0.7,0.6,-18.4,-0.8,-1.2,-2.6,/,/
COc1cccc(OCC(=O)Nc2c3c(nn2-c2ccccc2)CS(=O)(=O)C3)c1,/,/,/,/,4.4,/,/,/
COc1ccccc1C(C[N+](=O)[O-])c1c(N)n(C)c(=O)n(C)c1=O (stereo not given),/,0.4,/,4.5,3.3,37.1*,-0.7,96.1*
COc1ccc(C2=NO[C@@H]3[C@@H]4C[C@@H]([C@H]5C(=O)N(C)C(=O)[C@@H]45)[C@H]23)c(OC)c1,/,-4.8,/,-2.5,3.6,-1.9,/,/
CCC(C)n1ncn(-c2ccc(N3CCN(c4ccc(O)cc4)CC3)cc2)c1=O (stereo not given),3.7,2.5,0.3,7.6,3.7,32.8*,58.6*,48.3*
CC1CCCN(CCCNC(=O)c2cc3c(Cl)nc4ccccc4c3s2)C1 (stereo not given),4.9,0.7,10.2,17.8,12.7,63.1*,1.8,84.6*
CC1(OC(=O)C2CCCC2)C(=O)C=C2C=C(c3ccsc3)N(CCc3ccccn3)C=C2C1=O (stereo not given),/,0.7,/,/,/,/,/,/
O=C(NCCCCCCNC(=O)OCCO)OCCO,3.4,0.0,-10.4,5.4,5.2,83.8*,-5.1,7.1
CCn1c(O)c(N=NC(=O)CNC(=O)c2ccco2)c2ccccc21,2.4,-0.6,-10.9,4.6,-1.6,-3.1,/,/
O=C(CCl)N(C/C=C/c1ccccc1)c1ccc2c(c1)OCCO2,5.7,1.1,-18.8,5.3,4.5,40.3*,19.5,94.0*
COc1ccc(C(CC(=O)c2ccccc2)CC(=O)c2ccccc2)cc1OC,8.3,0.6,9.1,-0.3,7.3,3.6,/,/
Cc1ccccc1OCC(=O)NNC(=O)Nc1ccccc1,2.6,0.4,-8.1,3.9,2.5,-1.5,/,/
O=C(Nc1ccccc1)c1cnc2ccccc2n1,1.5,-2.3,-51.1,9.5,19.4,102.6*,-0.8,-3.9
COc1ccc(CNc2nc3ccccc3n2CCN2CCCCC2)cc1,2.6,-2.7,-28.9,-0.5,8.0,0.0,/,/
CCCCCCCOc1ccc(OC(=O)c2ccncc2)cc1,0.7,/,2.7,21.8,11.8,52.4*,64.8*,92.9*
OCC1OC(n2cnc3ccccc32)CC1O (stereo not given),/,1.0,/,4.2,-1.5,0.7,/,/
CCOc1ccc(NC(=NCc2ccc3c(c2)OCO3)SC2CC(=O)N(c3ccccc3)C2=O)cc1 (stereo not given),3.6,3.3,24.8,1.0,-9.2,-3.8,/,/
